Experimental data collected from several papers.
Protocols differ between the studies behind these lines.
Target: Serine/threonine-protein kinase/endoribonuclease IRE1 (ERN1, Homo sapiens, UniProt O75460)

| SMILES | read-out | technique | tested at | remaining binding |
| --- | --- | --- | --- | --- |
| CNC(=O)Nc1ccc2c(c1)CC[C@@]21OC(=O)N(CC(=O)N(Cc2ccc(F)cc2)[C@@H](C)C(F)(F)F)C1=O | cell-free assay | competition with immobilised ligand | 1 µM | 56% |
| O=C(Nc1c[nH]nc1C(=O)NC1CCNCC1)c1cc(F)cc(F)c1 | binding | competition with immobilised ligand | 1 µM | 86% |
| O=C(NCCCN1CCOCC1)c1ccc(Nc2ncc(Cl)c(-c3ccc(Cl)s3)n2)cc1 | binding | competition with immobilised ligand | 1 µM | 27% |
| CN(C)c1nccc(-c2cnc3ncccn23)n1 | binding |  | 1 µM | 60% |
| CS(=O)(=O)N1CCCC(NC(=O)[C@H](CCC2CCCCC2)NC(=O)c2ccc(CNc3ncnc4c3nnn4-c3ccccc3)cc2)C1 (stereo partly drawn) | cell-free assay | competition with immobilised ligand | 0.1 µM | 100% |
| CN(CCCC(F)(F)F)c1nccc(-c2cnn3ncccc23)n1 | binding |  | 1 µM | 97% |
| c1cncc(-c2cccc(Nc3nccc(NC4CCCCC4)n3)c2)c1 | binding | competition with immobilised ligand | 10 µM | 44% |
| CCC(=O)N[C@H]1CC[C@@H](C(=O)N(C)c2ccc(-c3nc4ccccc4o3)cc2)C1 | cell-free assay | competition with immobilised ligand | 1 µM | 91% |
| C=CC(=O)N1CCC(C(=O)NCC(=O)N2CCN(c3nc(-c4cnc(N)nc4C(F)F)nc(N4CCOCC4)n3)CC2)CC1 | binding | competition with immobilised ligand | 1 µM | 100% |
| CCCCN(CCCC)C(=O)CN1C[C@@H](c2cc(OC)c3c(c2)OCO3)[C@H](C(=O)O)[C@H]1CC(C)(C)CCC | cell-free assay | competition with immobilised ligand | 1 µM | 100% |
| COc1cnc(Nc2cccc(S(N)(=O)=O)c2)nc1N1CCN(c2ccccc2)CC1 | binding | competition with immobilised ligand | 1 µM | 73% |
| O=C(O)[C@@H]1[C@@H](Cn2nnc3ccccc3c2=O)CC[C@H]1C(=O)c1ccc(OCCC2CCOCC2)cc1 | cell-free assay | competition with immobilised ligand | 1 µM | 88% |
| N[C@H]1CCN(c2nccc(-c3cnn4ncccc34)n2)C1 | binding |  | 1 µM | 98% |
| CNC(=O)[C@@H]1CC[C@@H](n2c(-c3ccc4cnccc4c3)nc3ccc(C(=O)NCc4cccc(C(N)=O)c4)cc32)C1 | binding | competition with immobilised ligand | 1 µM | 97% |
| O=C(c1ccc(Nc2nccc(-c3cc4ccccc4s3)n2)cc1)N1CCC(N2CCCC2)CC1 | binding | competition with immobilised ligand | 1 µM | 41% |
| C[C@@H]1CCN(c2nccc(-c3cnn4ncccc34)n2)C1 | binding |  | 1 µM | 100% |
| O=C(c1ccc(Nc2ncc(Cl)c(-c3ccc(Cl)s3)n2)cc1)N1CCC(N2CCCC2)CC1 | binding | competition with immobilised ligand | 1 µM | 35% |
| CN(C)c1nccc(-c2cnn3ncccc23)n1 | binding |  | 1 µM | 100% |
| CCCOc1ccc([C@H]2[C@H](C(=O)O)[C@@H](c3ccc4c(c3)OCO4)CN2CC(=O)Nc2c(CC)cccc2CC)cc1 | cell-free assay | competition with immobilised ligand | 1 µM | 86% |
| c1cnn2ncc(-c3ccnc(N4CCC45COC5)n3)c2c1 | binding |  | 1 µM | 69% |
| FC(F)(F)Oc1cccc(-c2cnc3ccc(-c4ccncc4)nn23)c1 | cell-free assay | competition with immobilised ligand | 5 µM | 79% |
